Reference: ChEMBL document CHEMBL1134044, “Beneficial effects of different flavonoids, on functional recovery after ischemia and reperfusion in isolated rat heart” (2001)

Columns and labels:
Format in all cases: functional, Muscle tissue
Rattus norvegicus [1] = organism: Rattus norvegicus; assay: Effect of compound on catalase measured as disappearance of H2O2 in isolated rat heart muscle subjected to global ischemia
Summary of the method: (§1)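 Isolated rat hearts: 10 min initial perfusion, then 15 min recirculating Krebs with drug (diluted from 10⁻² M DMSO stock; final DMSO 0.01% v/v, matched in controls), 30 min global ischemia, then 30 min reperfusion with the same regime. Hearts were homogenized and frozen in liquid nitrogen. Enzymes were assayed in the centrifuged supernatant, normalized […]; mean ± S.D.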

Rattus norvegicus [2] = organism: Rattus norvegicus; assay: Effect of compound on Glutathione peroxidase measured as disappearance of NADPH in isolated rat heart muscle subjected to global ischemia; summary of the method: as §1
Rattus norvegicus [3] = organism: Rattus norvegicus; assay: Superoxide dismutase activity measured as inhibition of Cytochrome C reduction by 50% in isolated rat heart muscle subjected to global ischemia; summary of the method: as §1

SMILES | Activity (Rattus norvegicus [1]) | Activity (Rattus norvegicus [2]) | Activity (Rattus norvegicus [3])
CC(C)(C)c1cc(-c2cc(=O)c3ccc(O)cc3o2)cc(C(C)(C)C)c1O | 21 U (mg of protein)-1 | 1982 U (mg of protein)-1 | 8433 U (mg of protein)-1
CC(C)(C)c1cc(/C=C2\C(=O)c3ccc(O)cc3OC2c2cc(C(C)(C)C)c(O)c(C(C)(C)C)c2)cc(C(C)(C)C)c1O (stereo not drawn) | 21 U (mg of protein)-1 | 1906 U (mg of protein)-1 | 8935 U (mg of protein)-1
CC(C)(C)c1cc(/C=C/C(=O)c2ccc(O)cc2O)cc(C(C)(C)C)c1O | 20 U (mg of protein)-1 | 1879 U (mg of protein)-1 | 8740 U (mg of protein)-1
Oc1ncnc2[nH]ncc12 [ALLOPURINOL] | 21 U (mg of protein)-1 | 1912 U (mg of protein)-1 | 9800 U (mg of protein)-1
Cc1cc(C(C)(C)C)c(O)c(C(C)(C)C)c1 [BUTYLATED HYDROXYTOLUENE] | 20 U (mg of protein)-1 | 1803 U (mg of protein)-1 | 9636 U (mg of protein)-1
C[C@@H]1O[C@@H](OC[C@H]2O[C@@H](Oc3c(-c4ccc(O)c(O)c4)oc4cc(O)cc(O)c4c3=O)[C@H](O)[C@@H](O)[C@@H]2O)[C@H](O)[C@H](O)[C@H]1O [RUTIN] | 21 U (mg of protein)-1 | 1829 U (mg of protein)-1 | 9077 U (mg of protein)-1
